These results are taken from ChEMBL document CHEMBL1139946, “1-Aryl-4,6-dihydropyrazolo[4,3-d][1]benzazepin-5(1H)-ones: a new class of antiproliferative agents with selectivity for human leukemia and breast cancer cell lines” (Eur J Med Chem, 2007).

Usually GI50 stands for the concentration at which growth is held to half of that of the control.

One assay relates to K562. The experiment in a line: Antitumor activity against human K562 cells after 48 hrs by sulforhodamine B protein assay. It is filed as functional. The conditions noted are these: K562, 48 h. An outline of the steps: (§1)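 Part of the NCI 60-cell-line screen. Compounds tested at five concentrations (10^-8 to 10^-4 M) with continuous exposure for 48 h. Cell growth read by sulforhodamine B protein assay, with percent growth from optical density of treated versus untreated control cultures. GI50 is the concentration giving 50% net growth inhibition.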
On the technique in general: In SRB staining, fixed cells bind dye roughly in proportion to their protein.

For a further assay, the system named is MDA-MB-435. The experiment in a line: Antitumor activity against human MDA-MB435 cells after 48 hrs by sulforhodamine B protein assay. In kind it is functional. The conditions noted are these: MDA-MB-435, 48 h. An outline of the steps:
as §1

SMILES strings stand for the structures.

As to `COc1cccc2c1C(=O)c1c(O)c3c(c(O)c1C2=O)C[C@@](O)(C(=O)CO)C[C@@H]3O[C@H]1C[C@H](N)[C@H](O)[C@H](C)O1` [DOXORUBICIN], the values for the GI50 in the assay with K562 and in the assay with MDA-MB-435 were 100 nM and 200 nM, respectively.
